The values below come from ChEMBL document CHEMBL4033604, “Cytotoxicity and Mechanism of Action of the Marine-Derived Fungal Metabolite Trichodermamide B and Synthetic Analogues” (J Nat Prod, 2017).

The subject of assay [1] is HeLa. The assay is described as follows: Cytotoxicity against human HeLa cells after 48 hrs by SRB assay. It counts as functional, cell-based. An outline of the steps:
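HeLa cells treated over a concentration range for 48 h; survival by sulforhodamine B staining relative to vehicle control; four-parameter nonlinear regression; IC50 and IC85 as concentrations giving 50% or 85% inhibition of cell density; time-zero cell density marks cytotoxicity threshold; mean ± SEM, n = 4 independent experiments in triplicate.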

The test system of assay [2] is HeLa. In words: Cytotoxicity against human HeLa cells assessed as inhibition of colony formation pretreated for 4 hrs followed by compound washout measured after 10 days by crystal violet staining based assay. Format: functional, cell-based. A digest of the protocol: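 HeLa plated at 150 cells per dish, exposed 4 h to DMSO or IC85 concentration, washed with PBS, regrown in fresh medium 10 days; fixed, stained with 0.5% crystal violet in 10% methanol, colonies counted; n = 3−5 experiments in duplicate; one-way ANOVA.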

The subject of assay [3] is HeLa. In words: Induction of double stranded DNA breaks in human HeLa cells assessed as gamma-H2Ax phosphorylation at Ser139 residue at IC50 after 24 hrs by Hoechst 33342 staining-based indirect immunofluorescence microscopic method. Format: cell-based. A digest of the protocol: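 HeLa exposed 24 h to IC50 concentration or 0.6% DMSO; fixed in ice-cold MeOH 5 min, blocked 10% bovine calf serum 20 min, anti-γH2A.X (Ser139) 2 h then Alexa Fluor 594 secondary 1 h at room temperature; nuclei counterstained Hoechst 33342; foci scored by fluorescence microscopy; n = 2 experiments in duplicate.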

For assay [4], the system named is HeLa. The assay is described as follows: Cell cycle arrest in human HeLa cells assessed as accumulation at G2/M phase at IC85 after 24 hrs by Krishan's reagent staining-based flow cytometric method. Format: functional.
Assay [5] deals with HeLa. In words: Cell cycle arrest in human HeLa cells at IC85 after 4 to 24 hrs by Krishan's reagent staining-based flow cytometric method. Format: functional.
For assay [6], the system named is HeLa. In words: Induction of apoptosis in human HeLa cells assessed as upregulation of cleaved PARP protein levels at IC85 after 24 hrs by Western blot analysis. Format: functional, cell-based. An outline of the steps: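 HeLa treated with IC85 concentration or 0.1% DMSO over a 4, 8, 16, 24 h time course; whole-cell lysates (protease inhibitors, 50 mM NaF, 200 μM Na3VO4, 1 mM PMSF), equal protein on 12% Bis-Tris SDS-PAGE, PVDF blot probed for cleaved PARP with GAPDH loading control (1:1000); two independent experiments.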

The subject of another assay is A549. The assay is described as follows: Cytotoxicity against human A549 cells. It counts as functional, cell-based.
A further assay relates to P388. The assay is described as follows: Cytotoxicity against mouse P388 cells. Format: functional, cell-based.
The test system of another assay is HL-60. In words: Cytotoxicity against human HL60 cells. It counts as functional, cell-based.
For the next assay, the system named is CWR22R. The assay is described as follows: Cytotoxicity against human 22Rv1 cells after 24 to 72 hrs by MTT assay. It counts as functional, cell-based.
The next assay has as its system PC-3. In words: Cytotoxicity against human PC3 cells after 24 to 72 hrs by MTT assay. Format: functional, cell-based.
The test system of the next assay is LNCaP. In words: Cytotoxicity against human LNCAP cells after 24 to 72 hrs by MTT assay. It counts as functional, cell-based.
The nature of assay [7]: Cytotoxicity against mouse lymphoma cells by MTT assay. Format: functional, cell-based. The conditions noted are these: Lymphoma cell.

Structures are written as SMILES. Activity calls are given as the source filed them.

Consider `COc1ccc2cc(N)c(=O)oc2c1OC`, for which, in the assay with HeLa [1], the IC50 is greater than 10 µM and the IC85 was greater than 10 µM.

In the case of `CCOC(=O)C1=NO[C@H]2CC(=O)C=C[C@@]2(O)C1`, the inhibition entry in the assay with HeLa [2] was “Active”. Besides, in the assay with HeLa [3], the result was inactive. For the same compound, in the assay with HeLa [1], it took 12 µM to reach half-maximal inhibition (IC50) and the IC85 came to 32 µM. Also, the outcome in the assay with HeLa [4] was Active.

In the assay with HeLa [1], `COc1ccc2cc(N(C)C(=O)C3=NO[C@H]4[C@H](O)C=C[C@@H](O)[C@@]4(O)C3)c(=O)oc2c1OC` [TRICHODERMAMIDE C] gave an IC50 greater than 10 µM and an IC85 greater than 10 µM.

Take `COc1ccc2cc(NC(=O)C3=NO[C@H]4C=C[C@@H]5O[C@@H]5[C@@]4(O)C3)c(=O)oc2c1OC`: in the assay with HeLa [1], the IC50 was greater than 10 µM and the IC85 is greater than 10 µM.

In the assay on HeLa [1], `CCOC(=O)C1=NO[C@H]2C=CC=C[C@@]2(O)C1` returned an IC50 greater than 10 µM and an IC85 greater than 10 µM.

In the assay on HeLa [1], `COc1ccc2cc(NC(=O)C3=NO[C@H]4C=CC=C[C@@]4(O)C3)c(=O)oc2c1OC` had an IC50 greater than 10 µM and an IC85 greater than 10 µM.

For `CNc1cc2ccc(OC)c(OC)c2oc1=O`, in the assay with HeLa [1], the IC50 is greater than 10 µM and the IC85 is greater than 10 µM.

In the case of `CCOC(=O)C1=NO[C@H]2C=C[C@@H]3O[C@@H]3[C@@]2(O)C1`, in the assay with HeLa [1], the IC50 is greater than 10 µM and the IC85 is greater than 10 µM.

For the compound `CCOC(=O)C1=NO[C@H]2CC(=O)[C@@H]3O[C@@H]3[C@@]2(O)C1` (relative stereo), in the assay with HeLa [2], the inhibition entry is “inactive”. Besides, the outcome in the assay with HeLa [3], in the assay with HeLa [5] and in the assay with HeLa [6] was inactive. For the same compound, in the assay on HeLa [1], inhibition was half-maximal at 1.4 µM (IC50). The same compound showed an IC85 in the assay on HeLa [1] of 3.4 µM.

In the case of `COc1ccc2cc(NC(=O)[C@@]34C[C@]5(O)[C@@H](C=C[C@@H](O)[C@@H]5ON3)S4)c(=O)oc2c1OC`, the results for the IC50 in the assay on A549, with P388 and in the assay with HL-60 were greater than 100 µM, greater than 100 µM and 84 µM, respectively.

As for `COc1ccc2cc(NC(=O)C3=NO[C@H]4[C@H](O)C=C[C@@H](Cl)[C@@]4(O)C3)c(=O)oc2c1OC` [TRICHODERMAMIDE B], the inhibition result in the assay with HeLa [2] was “Active”. Also, the outcome in the assay on HeLa [3] was Active. Besides, in the assay with HeLa [1], the IC50 turned out to be 3.1 µM and the IC85 is 18 µM.

In the assay with HeLa [1], `COc1ccc2cc(N(C)C(=O)C3=NO[C@H]4C=C[C@@H]5O[C@@H]5[C@@]4(O)C3)c(=O)oc2c1OC` gave an IC50 greater than 10 µM and an IC85 greater than 10 µM.

`COc1ccc2cc(NC(=O)C3=NO[C@H]4CC(=O)C=C[C@@]4(O)C3)c(=O)oc2c1OC` (relative stereo): the inhibition result with HeLa [2] was “inactive”. The result in the assay with HeLa [3], with HeLa [5] and in the assay on HeLa [6] was inactive. The same compound came in with an IC50 in the assay with HeLa [1] of 5.7 µM. The compound further returned an IC85 in the assay with HeLa [1] of 12 µM.

In the assay on HeLa [1], `COc1ccc2cc(NC(=O)C3=NO[C@H]4CC(=O)[C@@H]5O[C@@H]5[C@@]4(O)C3)c(=O)oc2c1OC` yielded a concentration for half-maximal inhibition (IC50) greater than 10 µM and an IC85 greater than 10 µM.

As for `CCOC(=O)C1=NO[C@H]2[C@@H]3O[C@@H]3C=C[C@@]2(O)C1`, the inhibition result in the assay on HeLa [2] was “inactive”. In addition, the result in the assay on HeLa [3], in the assay on HeLa [5] and in the assay on HeLa [6] was inactive. Further, the IC50 with HeLa [1] was found to be 21 µM. The IC85 with HeLa [1] came out at 51 µM.

Consider `COc1ccc([C@H]2SS[C@@]34C[C@]5(O)[C@H](Cl)C=C[C@@H](O)[C@@H]5ON3C(=O)[C@@H]2N(C)C4=O)c(O)c1OC`, for which the IC50 was 0.51 to 5.11 µM in the assay on CWR22R, 0.51 to 5.11 µM in the assay with PC-3, 0.51 to 5.11 µM in the assay on LNCaP and 2 µM in assay [7].

`COc1ccc2cc(N(C)C(=O)C3=NO[C@H]4[C@@H]5O[C@@H]5C=C[C@@]4(O)C3)c(=O)oc2c1OC`: in the assay on HeLa [1], the IC50 was greater than 10 µM and the IC85 was greater than 10 µM.

In the assay with HeLa [1], `COc1ccc2cc(N(C)C(=O)C3=NO[C@H]4C=CC=C[C@@]4(O)C3)c(=O)oc2c1OC` yielded an IC50 greater than 10 µM and an IC85 greater than 10 µM.

`COc1ccc2cc(NC(=O)C3=NO[C@H]4[C@H](O)C=C[C@@H](O)[C@@]4(O)C3)c(=O)oc2c1OC` [TRICHODERMAMIDE A]: the IC50 with HeLa [1] was greater than 10 µM; with A549 it was greater than 100 µM; in the assay on P388, greater than 100 µM; with HL-60, 89 µM. The same compound returned an IC85 in the assay on HeLa [1] greater than 10 µM.
